The molecules below were run against Excitatory amino acid transporter 2 (Homo sapiens, UniProt P43004) (assay: Inhibition of [3H]-D-aspartate uptake at human EAAT2 expressed in HEK293 cells after 6 mins by scintillation counting). Settings: not given.
Format: cell-based
How it was run: (§1)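 Each transporter subtype stably expressed in its own HEK293 cell line. Inhibitor potency measured as block of [³H]-D-aspartate uptake into these cells and reported as IC₅₀ values.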

Sequence of Excitatory amino acid transporter 2 (P43004 whole entry): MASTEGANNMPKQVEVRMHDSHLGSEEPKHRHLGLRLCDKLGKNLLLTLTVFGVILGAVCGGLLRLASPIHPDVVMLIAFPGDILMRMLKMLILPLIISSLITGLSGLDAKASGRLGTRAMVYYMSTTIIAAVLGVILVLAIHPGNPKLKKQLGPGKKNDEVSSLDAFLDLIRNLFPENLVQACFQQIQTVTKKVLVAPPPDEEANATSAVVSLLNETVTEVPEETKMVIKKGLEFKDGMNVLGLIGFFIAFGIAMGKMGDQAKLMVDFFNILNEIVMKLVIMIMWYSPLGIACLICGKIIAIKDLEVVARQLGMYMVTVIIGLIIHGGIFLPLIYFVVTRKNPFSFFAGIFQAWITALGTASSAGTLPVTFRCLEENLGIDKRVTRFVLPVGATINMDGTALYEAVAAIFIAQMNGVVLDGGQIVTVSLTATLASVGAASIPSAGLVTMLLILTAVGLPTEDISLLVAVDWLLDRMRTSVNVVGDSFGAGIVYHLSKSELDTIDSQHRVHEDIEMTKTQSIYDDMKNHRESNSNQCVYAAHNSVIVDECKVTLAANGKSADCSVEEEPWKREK

| SMILES | IC50 |
| --- | --- |
| COc1ccc2c(C3C(C#N)=C(N)OC4=C3C(=O)CC(c3ccccc3)C4)cc(=O)oc2c1 (stereo not drawn) | > 300 µM |
| COc1ccc2c(C3CC(=O)C4=C(C3)OC(N)=C(C#N)C4C)cc(=O)oc2c1 (stereo not drawn) | > 300 µM |
| CCN(CC)c1ccc2c(C3CC(=O)C4=C(C3)OC(N)=C(C#N)C4C)cc(=O)oc2c1 (stereo not drawn) | > 300 µM |
| CCN(CC)c1ccc2c(C)c(-c3ccc(C4C(C#N)=C(N)OC5=C4C(=O)CC(c4ccccc4)C5)cc3)c(=O)oc2c1 (stereo not drawn) | > 300 µM |
| CCN(CC)c1ccc2c(C3C(C#N)=C(N)OC4=C3C(=O)CC(c3cccc5ccccc35)C4)cc(=O)oc2c1 (stereo not drawn) | > 300 µM |
| COc1ccc2c(C)c(-c3ccc(C4C(C#N)=C(N)OC5=C4C(=O)CC(c4ccccc4)C5)cc3)c(=O)oc2c1 (stereo not drawn) | > 300 µM |

The molecules below were run against T1, Excitatory amino acid transporter 3 (Homo sapiens, UniProt P43005) (assay: Inhibition of [3H]-D-aspartate uptake at human EAAT3 expressed in HEK293 cells after 6 mins by scintillation counting). Settings: not given.
T1 sequence (P43005 whole entry): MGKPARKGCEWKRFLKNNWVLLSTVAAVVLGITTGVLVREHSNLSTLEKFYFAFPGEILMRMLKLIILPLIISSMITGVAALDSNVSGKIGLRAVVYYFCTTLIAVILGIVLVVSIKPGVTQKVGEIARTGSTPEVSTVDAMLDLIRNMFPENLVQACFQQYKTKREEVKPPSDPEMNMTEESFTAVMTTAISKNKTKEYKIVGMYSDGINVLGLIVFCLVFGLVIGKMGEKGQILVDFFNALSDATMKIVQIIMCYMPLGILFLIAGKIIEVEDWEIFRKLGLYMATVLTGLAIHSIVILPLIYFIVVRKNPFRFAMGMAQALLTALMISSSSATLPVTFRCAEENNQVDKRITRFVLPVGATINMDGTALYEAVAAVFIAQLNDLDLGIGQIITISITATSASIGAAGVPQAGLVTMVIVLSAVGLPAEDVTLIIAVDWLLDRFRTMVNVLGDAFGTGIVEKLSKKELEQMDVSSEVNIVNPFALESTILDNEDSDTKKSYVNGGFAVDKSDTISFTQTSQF
Format: cell-based
How it was run: as §1

| SMILES | IC50 |
| --- | --- |
| COc1ccc2c(C3C(C#N)=C(N)OC4=C3C(=O)CC(c3ccccc3)C4)cc(=O)oc2c1 (stereo not drawn) | > 300 µM |
| COc1ccc2c(C3CC(=O)C4=C(C3)OC(N)=C(C#N)C4C)cc(=O)oc2c1 (stereo not drawn) | > 300 µM |
| CCN(CC)c1ccc2c(C3CC(=O)C4=C(C3)OC(N)=C(C#N)C4C)cc(=O)oc2c1 (stereo not drawn) | > 300 µM |
| CCN(CC)c1ccc2c(C)c(-c3ccc(C4C(C#N)=C(N)OC5=C4C(=O)CC(c4ccccc4)C5)cc3)c(=O)oc2c1 (stereo not drawn) | > 300 µM |
| CCN(CC)c1ccc2c(C3C(C#N)=C(N)OC4=C3C(=O)CC(c3cccc5ccccc35)C4)cc(=O)oc2c1 (stereo not drawn) | > 300 µM |
| COc1ccc2c(C)c(-c3ccc(C4C(C#N)=C(N)OC5=C4C(=O)CC(c4ccccc4)C5)cc3)c(=O)oc2c1 (stereo not drawn) | > 300 µM |

What follows are molecules tested against Excitatory amino acid transporter 1 (Homo sapiens, UniProt P43003) (assay: Inhibition of [3H]-D-aspartate uptake at human EAAT1 expressed in HEK293 cells after 6 mins by scintillation counting). Settings: read-out: IC50.
Sequence of Excitatory amino acid transporter 1 (P43003 whole entry): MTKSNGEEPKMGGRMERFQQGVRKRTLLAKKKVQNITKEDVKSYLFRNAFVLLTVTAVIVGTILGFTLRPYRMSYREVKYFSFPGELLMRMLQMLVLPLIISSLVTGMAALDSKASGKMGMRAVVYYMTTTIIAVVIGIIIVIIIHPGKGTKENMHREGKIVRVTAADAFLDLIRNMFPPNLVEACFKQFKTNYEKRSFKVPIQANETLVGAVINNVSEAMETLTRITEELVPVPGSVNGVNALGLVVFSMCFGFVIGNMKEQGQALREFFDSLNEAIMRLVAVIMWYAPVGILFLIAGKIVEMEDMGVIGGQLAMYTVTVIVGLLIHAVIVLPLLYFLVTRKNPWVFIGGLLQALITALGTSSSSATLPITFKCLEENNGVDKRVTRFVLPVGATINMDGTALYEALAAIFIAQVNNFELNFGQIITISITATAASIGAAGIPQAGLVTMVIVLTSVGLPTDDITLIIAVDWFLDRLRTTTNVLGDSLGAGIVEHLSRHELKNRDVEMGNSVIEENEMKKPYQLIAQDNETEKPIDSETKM
Format: cell-based
How it was run: as §1

| SMILES | IC50 |
| --- | --- |
| COc1ccc2c(C3C(C#N)=C(N)OC4=C3C(=O)CC(c3ccccc3)C4)cc(=O)oc2c1 (stereo not drawn) | > 300 µM |
| COc1ccc2c(C3CC(=O)C4=C(C3)OC(N)=C(C#N)C4C)cc(=O)oc2c1 (stereo not drawn) | 17 µM |
| CCN(CC)c1ccc2c(C3CC(=O)C4=C(C3)OC(N)=C(C#N)C4C)cc(=O)oc2c1 (stereo not drawn) | 14 µM |
| CCN(CC)c1ccc2c(C)c(-c3ccc(C4C(C#N)=C(N)OC5=C4C(=O)CC(c4ccccc4)C5)cc3)c(=O)oc2c1 (stereo not drawn) | > 300 µM |
| CCN(CC)c1ccc2c(C3C(C#N)=C(N)OC4=C3C(=O)CC(c3cccc5ccccc35)C4)cc(=O)oc2c1 (stereo not drawn) | > 300 µM |
| COc1ccc2c(C)c(-c3ccc(C4C(C#N)=C(N)OC5=C4C(=O)CC(c4ccccc4)C5)cc3)c(=O)oc2c1 (stereo not drawn) | > 300 µM |

Same assay, conditions: read-out: pIC50 (converted)

| SMILES | IC50 |
| --- | --- |
| COc1ccc2c(C3C(C#N)=C(N)OC4=C3C(=O)CC(c3ccccc3)C4)cc(=O)oc2c1 (stereo not drawn) | > 316 µM |
| COc1ccc2c(C3CC(=O)C4=C(C3)OC(N)=C(C#N)C4C)cc(=O)oc2c1 (stereo not drawn) | 16.2 µM |
| CCN(CC)c1ccc2c(C)c(-c3ccc(C4C(C#N)=C(N)OC5=C4C(=O)CC(c4ccccc4)C5)cc3)c(=O)oc2c1 (stereo not drawn) | > 316 µM |
| CCN(CC)c1ccc2c(C3C(C#N)=C(N)OC4=C3C(=O)CC(c3cccc5ccccc35)C4)cc(=O)oc2c1 (stereo not drawn) | > 316 µM |
| COc1ccc2c(C)c(-c3ccc(C4C(C#N)=C(N)OC5=C4C(=O)CC(c4ccccc4)C5)cc3)c(=O)oc2c1 (stereo not drawn) | > 316 µM |

From ChEMBL document CHEMBL2203156, “Design, synthesis and pharmacological characterization of coumarin-based fluorescent analogs of excitatory amino acid transporter subtype 1 selective inhibitors, UCPH-101 and UCPH-102” (Bioorg Med Chem, 2012)
